From ChEMBL document CHEMBL3865784 (Eur J Med Chem, 2016)
Activity calls are given as the source filed them. The calls are words filed in the database; no cut-off is given here.

Legend:
[1] = Cytotoxicity against human HCT116 cells expressing NQO1 assessed as reduction in cell viability after 72 hrs by MTT assay; format: functional, cell-based; conditions: HCT-116, 72 h
In short: (§1)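 Cancer lines from NCI, grown in RPMI 1640 with 10% FBS, 2 mM L-glutamine, penicillin/streptomycin, 37 °C, 5% CO2; seeded 0.1 × 10^6 cells/well (HL-60) or 0.7 × 10^5 cells/well (solid tumours). Compounds in DMSO, final 0.1% v/v; DMSO vehicle as negative control.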

[2] = Cytotoxicity against human MDA-MB-435 cells overexpressing NQO1 assessed as reduction in cell viability after 72 hrs by MTT assay; format: functional, cell-based; conditions: MDA-MB-435, 72 h; in short: as §1
[3] = Cytotoxicity against human OVCAR8 cells overexpressing NQO1 assessed as reduction in cell viability after 72 hrs by MTT assay; format: functional, cell-based; conditions: OVCAR-8, 72 h; in short: as §1
[4] = Cytotoxicity against NQO1-deficient human PBMC assessed as reduction in cell viability after 72 hrs by MTT assay; format: toxicity, cell-based; conditions: for IC50: pbmc
[5] = Cytotoxicity against NQO1-deficient chinese hamster V79 cells assessed as reduction in cell viability after 72 hrs by MTT assay; format: toxicity, cell-based, Cricetulus griseus; conditions: for IC50: v79
[6] = (§2) Cytotoxicity against NQO1-deficient mouse L929 cells assessed as reduction in cell viability after 72 hrs by MTT assay; format: toxicity, cell-based; conditions: mouse, NQO1-deficient L929 cells
[7] = tested on: PC-3; test: Induction of apoptosis in human PC3 cells assessed as externalization of phosphatidylserine on cell surface by measuring early apoptotic cells at 5 uM after 6 hrs by Annexin-V/FITC/PI staining by flow cytometry (reference value: 0.93 +/- 0.05%); format: functional
[8] = tested on: PC-3; test: Induction of apoptosis in human PC3 cells assessed as externalization of phosphatidylserine on cell surface by measuring late apoptotic cells at 5 uM after 6 hrs by Annexin-V/FITC/PI staining by flow cytometry (reference value: 0%); format: functional
[9] = Cytotoxicity against NQO1-deficient human HL60 cells assessed as reduction in cell viability after 72 hrs by MTT assay; format: functional, cell-based; conditions: HL-60, 72 h; in short: as §1
[10] = Cytotoxicity against human PC3 cells overexpressing NQO1 assessed as reduction in cell viability after 72 hrs by MTT assay; format: functional, cell-based; conditions: PC-3, 72 h
[11] = Cytotoxicity against human SF295 cells overexpressing NQO1 assessed as reduction in cell viability after 72 hrs by MTT assay; format: functional, cell-based; conditions: SF-295, 72 h
[12] = species on record: Mus musculus; test: as §2; format: toxicity, cell-based; conditions: l929
[13] = tested on: HL-60; test: Selectivity index, ratio of IC50 for NQO1-deficient human PBMC to IC50 for NQO1-deficient human HL60 cells
In short: (§3)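 Selectivity index is IC50 in the normal cells divided by IC50 in the cancer line. Normal cells: V79 and L929 in DMEM, PBMC in RPMI with phytohaemagglutinin. Cancer lines in RPMI with 10% FBS, seeded at 0.1 × 10^6 (HL-60) or 0.7 × 10^5 cells/well (solid tumors). Absorbance 550 nm; nonlinear regression.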

[14] = tested on: HL-60; test: Selectivity index, ratio of IC50 for NQO1-deficient chinese hamster V79 cells to IC50 for NQO1-deficient human HL60 cells; format: functional; in short: as §3
[15] = tested on: L929; test: Selectivity index, ratio of IC50 for NQO1-deficient mouse L929 cells to IC50 for NQO1-deficient human HL60 cells; format: functional; in short: as §3
[16] = tested on: HCT-116; test: Selectivity index, ratio of IC50 for NQO1-deficient human PBMC to IC50 for human HCT116 cells expressing NQO1
In short: as §3, with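 “line. All IC50s come from 72 h MTT assays.” for “line.”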

[17] = tested on: HCT-116; test: Selectivity index, ratio of IC50 for NQO1-deficient chinese hamster V79 cells to IC50 for human HCT116 cells expressing NQO1
In short: as §3, with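 “line. All IC50s come from 72 h MTT assays.” for “line.”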

[18] = tested on: HCT-116; test: Selectivity index, ratio of IC50 for NQO1-deficient mouse L929 cells to IC50 for human HCT116 cells expressing NQO1
In short: as §3, with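 “line. All IC50s come from 72 h MTT assays.” for “line.”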

[19] = tested on: PC-3; test: Selectivity index, ratio of IC50 for NQO1-deficient human PBMC to IC50 for human PC3 cells overexpressing NQO1; in short: as §3
[20] = tested on: V79; test: Selectivity index, ratio of IC50 for NQO1-deficient chinese hamster V79 cells to IC50 for human PC3 cells overexpressing NQO1; in short: as §3
[21] = tested on: L929; test: Selectivity index, ratio of IC50 for NQO1-deficient mouse L929 cells to IC50 for human PC3 cells overexpressing NQO1; in short: as §3
[22] = tested on: SF-295; test: Selectivity index, ratio of IC50 for NQO1-deficient human PBMC to IC50 for human SF295 cells overexpressing NQO1; in short: as §3
[23] = tested on: SF-295; test: Selectivity index, ratio of IC50 for NQO1-deficient chinese hamster V79 cells to IC50 for human SF295 cells overexpressing NQO1; in short: as §3
[24] = tested on: L929; test: Selectivity index, ratio of IC50 for NQO1-deficient mouse L929 cells to IC50 for human SF295 cells overexpressing NQO1; in short: as §3
[25] = Selectivity index, ratio of IC50 for NQO1-deficient human PBMC to IC50 for human MDA-MB-435 cells overexpressing NQO1; in short: as §3
[26] = tested on: V79; test: Selectivity index, ratio of IC50 for NQO1-deficient chinese hamster V79 cells to IC50 for human MDA-MB-435 cells overexpressing NQO1; in short: as §3
[27] = tested on: L929; test: Selectivity index, ratio of IC50 for NQO1-deficient mouse L929 cells to IC50 for human MDA-MB-435 cells overexpressing NQO1; in short: as §3
[28] = tested on: OVCAR-8; test: Selectivity index, ratio of IC50 for NQO1-deficient human PBMC to IC50 for human OVCAR8 cells overexpressing NQO1
In short: as §3, with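 “line. All IC50s come from 72 h MTT assays.” for “line.”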

[29] = tested on: OVCAR-8; test: Selectivity index, ratio of IC50 for NQO1-deficient chinese hamster V79 cells to IC50 for human OVCAR8 cells overexpressing NQO1
In short: as §3, with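 “line. All IC50s come from 72 h MTT assays.” for “line.”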

[30] = tested on: L929; test: Selectivity index, ratio of IC50 for NQO1-deficient mouse L929 cells to IC50 for human OVCAR8 cells overexpressing NQO1; in short: as §3
[31] = tested on: PC-3; test: Induction of apoptosis in human PC3 cells assessed as externalization of phosphatidylserine on cell surface by measuring early apoptotic cells at 5 uM pretreated with NAC measured after 6 hrs by Annexin-V/FITC/PI staining by flow cytometry (reference value: 0.93 +/- 0.05%); format: functional
[32] = tested on: PC-3; test: Induction of apoptosis in human PC3 cells assessed as externalization of phosphatidylserine on cell surface by measuring late apoptotic cells at 5 uM pretreated with NAC measured after 6 hrs by Annexin-V/FITC/PI staining by flow cytometry (reference value: 0%); format: functional
[33] = tested on: PC-3; test: Induction of apoptosis in human PC3 cells assessed as externalization of phosphatidylserine on cell surface by measuring early apoptotic cells at 5 uM cotreated with NQO1 inhibitor dicoumarol measured after 6 hrs by Annexin-V/FITC/PI staining by flow cytometry (reference value: 0.93 +/- 0.05%); format: functional; set-up: scale not given: the % may be the effect or the level left
[34] = tested on: PC-3; test: Induction of apoptosis in human PC3 cells assessed as externalization of phosphatidylserine on cell surface by measuring late apoptotic cells at 5 uM cotreated with NQO1 inhibitor dicoumarol measured after 6 hrs by Annexin-V/FITC/PI staining by flow cytometry (reference value: 0%); format: functional; set-up: scale not given: the % may be the effect or the level left
[35] = biological target: NAD(P)H dehydrogenase [quinone] 1 (Homo sapiens) (UniProt P15559); test: Activation of NQO1 in human PC3 cells assessed as induction of ROS generation at 5 uM after 1 hr by H2DCFDA probe based flow cytometric analysis; format: cell-based; conditions: PC-3
Sequence of NAD(P)H dehydrogenase [quinone] 1 (Homo sapiens) (P15559 whole entry): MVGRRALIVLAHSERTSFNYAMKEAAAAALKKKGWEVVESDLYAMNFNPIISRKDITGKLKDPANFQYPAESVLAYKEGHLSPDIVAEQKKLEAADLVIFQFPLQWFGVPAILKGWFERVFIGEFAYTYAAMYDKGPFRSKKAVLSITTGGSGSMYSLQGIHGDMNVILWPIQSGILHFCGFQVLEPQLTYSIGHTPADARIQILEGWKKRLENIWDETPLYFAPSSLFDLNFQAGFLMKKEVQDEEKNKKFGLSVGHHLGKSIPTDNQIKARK

| SMILES | IC50 [1] [nM] | IC50 [2] [nM] | IC50 [3] [nM] | Activity [7] [%] | Activity [8] [%] | IC50 [9] [nM] | IC50 [10] [nM] | IC50 [11] [nM] | IC50 [4] [nM] | IC50 [5] [nM] | IC50 [12] [nM] | Ratio IC50 [13] | Ratio IC50 [14] | Ratio IC50 [15] | Ratio IC50 [16] | Ratio IC50 [17] | Ratio IC50 [18] | Ratio IC50 [19] | Ratio IC50 [20] | Ratio IC50 [21] | further results |
| --- | --- | --- | --- | --- | --- | --- | --- | --- | --- | --- | --- | --- | --- | --- | --- | --- | --- | --- | --- | --- | --- |
| COc1cccc2c1C(=O)c1c(O)c3c(c(O)c1C2=O)C[C@@](O)(C(=O)CO)C[C@@H]3O[C@H]1C[C@H](N)[C@H](O)[C@H](C)O1 [DOXORUBICIN] | 150 | 960 | 410 |  |  |  |  |  |  |  |  |  |  |  |  |  |  |  |  |  | IC50 at 72 h ([4]; human): 550 nM; IC50 at 72 h ([5]; Chinese hamster, NQO1-deficient V79 cells): 280 nM; IC50 at 72 h [6]: 230 nM |
| O=c1oc2ccccc2c(O)c1Cc1c(O)c2ccccc2oc1=O [DICUMAROL] |  |  |  | 0.95 | 0 |  |  |  |  |  |  |  |  |  |  |  |  |  |  |  |  |
| CC1(C)OC2=C(C(=O)c3ccccc3C2=O)C1Nc1cccc(-c2cn(C[Se]c3ccccc3)nn2)c1 (configuration not stated) | 1280 | 880 | 680 |  |  | 1080 | 1710 | 1080 | 3330 | 3780 | 3380 | 3 | 3.5 | 3.1 | 2.6 | 2.9 | 2.6 | 1.9 | 2.2 | 1.9 | Ratio IC50 [22]: 3; Ratio IC50 [23]: 3.5; Ratio IC50 [24]: 3.1; Ratio IC50 [25]: 3.7; Ratio IC50 [26]: 4.2; Ratio IC50 [27]: 3.8; Ratio IC50 [28]: 4.8; Ratio IC50 [29]: 5.5; Ratio IC50 [30]: 4.9 |
| CC1(C)OC2=C(C(=O)C(=O)c3ccccc32)C1n1cc(C[Se]c2ccccc2)nn1 (configuration not stated) |  | 1060 | 2260 | 15.07 |  | 1290 | 2430 | 1310 | 1760 | 2650 | 2300 |  |  |  |  |  |  |  |  |  | Activity [31]: 1.12%; Activity [32]: 0%; Activity [33]: 1.26%; Activity [34]: 0% |
| CC1(C)OC2=C(C(=O)C(=O)c3ccccc32)C1Nc1cccc(-c2cn(C[Se]c3ccccc3)nn2)c1 (configuration not stated) | 140 | 230 | 200 | 16.61 | 3.27 | 70 | 380 | 340 | 1390 | 1130 | 940 | 19.8 | 16.1 | 13.4 | 9.9 | 8 | 6.7 | 3.6 | 2.9 | 2.4 | Ratio IC50 [24]: 2.7; Ratio IC50 [25]: 6; Ratio IC50 [26]: 4.9; Ratio IC50 [27]: 4; Ratio IC50 [28]: 6.9; Ratio IC50 [29]: 5.6; Ratio IC50 [30]: 4.7; Activity [35]: Active; Activity [31]: 0.89%; Activity [32]: 0%; Activity [33]: 0.91%; Activity [34]: 0% |
| CC(=O)N[C@@H](CS)C(=O)O [ACETYLCYSTEINE] |  |  |  | 0.87 | 0 |  |  |  |  |  |  |  |  |  |  |  |  |  |  |  |  |
